Assay results of several laboratories.
Lines come from different studies, so protocols differ.
KMT5A: N-lysine methyltransferase KMT5A (KMT5A, Homo sapiens, UniProt Q9NQR1)
LATS1: Serine/threonine-protein kinase LATS1 (LATS1, Homo sapiens, UniProt O95835)

| target | effect on | action | technique | cell line | concentration | inhibition | SMILES |
| --- | --- | --- | --- | --- | --- | --- | --- |
| Protein kinase C beta type (PRKCB, Homo sapiens, UniProt P05771) | enzyme activity | inhibitor | – | – | 10 µM | 5% | Cc1ccc(Nc2nccc(N(C)c3ccc4c(C)n(C)nc4c3)n2)cc1S(N)(=O)=O |
| Nicotinamide phosphoribosyltransferase (NAMPT, Homo sapiens, UniProt P43490) | enzyme activity | inhibitor | – | – | 10 µM | -2% | Ic1cccc2cnccc12 |
| KMT5A | cell-free assay | – | – | – | 10 µM | 33% | CSCCC(NC=O)C(=O)NC(C)C(=O)O (stereo not shown) |
| Delta-type opioid receptor (OPRD1, Homo sapiens, UniProt P41143) | ligand displacement | – | – | – | 10 µM | 0% | O=C(c1ccc(F)cc1)N(Cc1ccccc1)C1CCCCC1 |
| KMT5A | cell-free assay | – | – | – | 10 µM | 78% | Cc1cc(-c2ccc(/N=N/c3ccc4c(S(=O)(=O)O)cc(S(=O)(=O)O)c(N)c4c3O)c(C)c2)ccc1/N=N/c1ccc2c(S(=O)(=O)O)cc(S(=O)(=O)O)c(N)c2c1O |
| cAMP-dependent protein kinase catalytic subunit alpha (PRKACA, Bos taurus, UniProt P00517) | enzyme activity | inhibitor | – | – | 0.3 µM | 0% | CCN(CC)CCNC(=O)c1c(C)[nH]c(/C=C2\C(=O)Nc3ccc(F)cc32)c1C |
| KMT5A | cell-free assay | – | – | – | 10 µM | 26% | O=C(O[C@@H]1Cc2c(O)cc(O)cc2O[C@@H]1c1cc(O)c(=O)c2c(O)c(O)cc([C@H]3Oc4cc(O)cc(O)c4C[C@H]3OC(=O)c3cc(O)c(O)c(O)c3)c2c1)c1cc(O)c(O)c(O)c1 |
| Neutrophil collagenase (MMP8, Homo sapiens, UniProt P22894) | enzyme activity | inhibitor | fluorescence | – | 1 mM | ~50% | O=C(O)c1ncccc1O |
| LATS1 | enzyme activity | inhibitor | radiometric | – | 2 µM | 97.3% | Cn1cnc(Br)c1C1=CN(c2ncnc3[nH]cnc23)CCS1 |
| KMT5A | cell-free assay | – | – | – | 10 µM | 9% | O=c1c(-c2cc(O)c(O)c(O)c2)coc2cc(O)c(O)c(O)c12 |
| Peptide deformylase, mitochondrial (Homo sapiens, UniProt Q9HBH1) | enzyme activity | inhibitor | – | – | 100 µM | ≥ 100% | COc1ccc(C(=O)c2coc3c2C(=O)C(=O)C=C3)cc1 |
| Tyrosine-protein kinase ABL1 (ABL1, Homo sapiens, UniProt P00519, E255K) | enzyme activity | inhibitor | – | – | 0.1 µM | 74% | COc1cc(-c2cc(-c3ccc(N4CCNCC4)cc3)cnc2N)cc(OC)c1OC |
| KMT5A | cell-free assay | – | – | – | 10 µM | 97% | CN(C)c1ccc(C(=C2C=CC(=[N+](C)C)C=C2)c2ccc(N(C)C)cc2)cc1 |
| Serine/threonine-protein kinase greatwall (MASTL, Homo sapiens, UniProt Q96GX5) | target engagement in cells | inhibitor | chemoproteomics | A-375 | 5 µM | -18.6% | CCN1CCN(Cc2ccc(NC(=O)c3ccc(C)c(/C=C/c4cnc5[nH]ccc5c4OC)c3)cc2C(F)(F)F)CC1 |
| cAMP-dependent protein kinase catalytic subunit alpha (PRKACA, Homo sapiens, UniProt P17612) | enzyme activity | inhibitor | FRET | – | 10 µM | 12% | CN(C)C1CCN(CC#Cc2nn(C3CCCC3)c3nc(NCc4ccccc4)ncc23)C1 (stereo not shown) |
| Histone acetyltransferase p300 (EP300, Homo sapiens, UniProt Q09472) | enzyme activity | inhibitor | radiometric | – | 50 µM | > 90% | COC(=O)/C=C\C(=O)Nc1cc2ccc(O)cc2oc1=O |
| 5-hydroxytryptamine receptor 3A (HTR3A, Homo sapiens, UniProt P46098) | ligand displacement | – | radioligand | – | 10 µM | 0.9% | Oc1cccc(Nc2nc(-c3ccc(F)cc3F)cs2)c1 |
| LATS1 | enzyme activity | inhibitor | – | – | 0.1 µM | 4% | COc1cc(-c2cc(-c3ccc(N4CCNCC4)cc3)cnc2C)cc(OC)c1OC |
| KMT5A | cell-free assay | – | – | – | 10 µM | 3% | O=c1c(O)cccc2c([C@H]3Oc4cc(O)cc(O)c4C[C@H]3O)cc(O)c(O)c12 |
